Measurements taken from ChEMBL document CHEMBL1287651, “Synthesis and in vitro antibacterial activity of fluoroquinolone derivatives containing 3-(N'-alkoxycarbamimidoyl)-4-(alkoxyimino) pyrrolidines” (2010).
Values after ≈ are worked out from the molar mass of the structure shown.

Key:
Type in all cases: functional
[1] = tested on: Enterococcus faecalis; test: Antibacterial activity against Enterococcus faecalis 08-10 after 18 to 24 hrs by twofold serial dilution method
Summary of the method: (§1)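 MIC determined by the standard twofold serial dilution method on agar media, screening against Gram-positive and Gram-negative strains. Levofloxacin and gemifloxacin were run alongside as reference drugs.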

[2] = tested on: Staphylococcus aureus; test: Antibacterial activity against Staphylococcus aureus ATCC […] after 18 to 24 hrs by twofold serial dilution method; summary of the method: as §1
[3] = tested on: Streptococcus pneumoniae; test: Antibacterial activity against Streptococcus pneumoniae 08-4 after 18 to 24 hrs by twofold serial dilution method; summary of the method: as §1
[4] = tested on: Pseudomonas aeruginosa; test: Antibacterial activity against Pseudomonas aeruginosa 09-33 after 18 to 24 hrs by twofold serial dilution method; summary of the method: as §1
[5] = tested on: Staphylococcus epidermidis; test: Antibacterial activity against methicillin-sensitive Staphylococcus epidermidis 09-3 after 18 to 24 hrs by twofold serial dilution method
Summary of the method: (§2)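 Standard twofold serial agar dilution method on agar media for MIC determination. Screened against representative Gram-positive and Gram-negative strains. Levofloxacin and GMFX served as control drugs.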

[6] = tested on: Pseudomonas aeruginosa; test: Antibacterial activity against Pseudomonas aeruginosa 09-34 after 18 to 24 hrs by twofold serial dilution method; summary of the method: as §1
[7] = tested on: Staphylococcus epidermidis; test: Antibacterial activity against methicillin-sensitive Staphylococcus epidermidis 09-6 after 18 to 24 hrs by twofold serial dilution method; summary of the method: as §2
[8] = tested on: Escherichia coli; test: Antibacterial activity against Escherichia coli 08-21 after 18 to 24 hrs by twofold serial dilution method; summary of the method: as §1
[9] = tested on: Streptococcus pneumoniae; test: Antibacterial activity against Streptococcus pneumoniae 08-2 after 18 to 24 hrs by twofold serial dilution method; summary of the method: as §1
[10] = tested on: Staphylococcus epidermidis; test: Antibacterial activity against methicillin-resistant Staphylococcus epidermidis 09-2 after 18 to 24 hrs by twofold serial dilution method; summary of the method: as §2
[11] = tested on: Staphylococcus aureus; test: Antibacterial activity against methicillin-sensitive Staphylococcus aureus 08-2 after 18 to 24 hrs by twofold serial dilution method; summary of the method: as §2
[12] = tested on: Pseudomonas aeruginosa; test: Antibacterial activity against Pseudomonas aeruginosa 09-32 after 18 to 24 hrs by twofold serial dilution method; summary of the method: as §1
[13] = tested on: Escherichia coli; test: Antibacterial activity against Escherichia coli ATCC 25922 after 18 to 24 hrs by twofold serial dilution method; summary of the method: as §1
[14] = tested on: Enterococcus faecium; test: Antibacterial activity against Enterococcus faecium 08-2 after 18 to 24 hrs by twofold serial dilution method; summary of the method: as §1
[15] = tested on: Klebsiella pneumoniae; test: Antibacterial activity against Klebsiella pneumoniae 09-23 after 18 to 24 hrs by twofold serial dilution method; summary of the method: as §1
[16] = tested on: Klebsiella pneumoniae; test: Antibacterial activity against Klebsiella pneumoniae 09-21 after 18 to 24 hrs by twofold serial dilution method; summary of the method: as §1
[17] = tested on: Klebsiella pneumoniae; test: Antibacterial activity against Klebsiella pneumoniae 09-22 after 18 to 24 hrs by twofold serial dilution method; summary of the method: as §1
[18] = tested on: Enterococcus faecalis; test: Antibacterial activity against Enterococcus faecalis 08-12 after 18 to 24 hrs by twofold serial dilution method; summary of the method: as §1
[19] = tested on: Staphylococcus aureus; test: Antibacterial activity against methicillin-resistant Staphylococcus aureus 08-1 after 18 to 24 hrs by twofold serial dilution method; summary of the method: as §2
[20] = tested on: Staphylococcus epidermidis; test: Antibacterial activity against methicillin-resistant Staphylococcus epidermidis 09-3 after 18 to 24 hrs by twofold serial dilution method; summary of the method: as §2
[21] = tested on: Escherichia coli; test: Antibacterial activity against Escherichia coli 08-22 after 18 to 24 hrs by twofold serial dilution method; summary of the method: as §1
[22] = tested on: Pseudomonas aeruginosa; test: Antibacterial activity against Pseudomonas aeruginosa ATCC 27853 after 18 to 24 hrs by twofold serial dilution method; summary of the method: as §1
[23] = tested on: Pseudomonas aeruginosa; test: Antibacterial activity against Pseudomonas aeruginosa 09-35 after 18 to 24 hrs by twofold serial dilution method; summary of the method: as §1
[24] = tested on: Enterococcus faecium; test: Antibacterial activity against Enterococcus faecium 08-7 after 18 to 24 hrs by twofold serial dilution method; summary of the method: as §1
[25] = tested on: Staphylococcus epidermidis; test: Antibacterial activity against methicillin-resistant Staphylococcus epidermidis 09-4 after 18 to 24 hrs by twofold serial dilution method; summary of the method: as §2

Structure (SMILES) | MIC [1] [mg/L] | MIC [2] [mg/L] | MIC [3] [mg/L] | MIC [4] [mg/L] | MIC [5] [mg/L] | MIC [6] [mg/L] | MIC [7] [mg/L] | MIC [8] [mg/L] | MIC [9] [mg/L] | MIC [10] [mg/L] | MIC [11] [mg/L] | MIC [12] [mg/L] | MIC [13] [mg/L] | MIC [14] [mg/L] | MIC [15] [mg/L] | MIC [16] [mg/L] | MIC [17] [mg/L] | MIC [18] [mg/L] | MIC [19] [mg/L] | MIC [20] [mg/L] | other results
CO/N=C1\CN(c2nc3c(cc2F)c(=O)c(C(=O)O)cn3C2CC2)CC1/C(N)=N\OC (stereo not given) | > 128 | 0.25 (≈ 0.578 µM) | 1 (≈ 2.31 µM) | > 128 | 0.25 (≈ 0.578 µM) | > 128 | 0.25 (≈ 0.578 µM) | > 128 | > 128 | 1 (≈ 2.31 µM) | 1 (≈ 2.31 µM) | 128 (≈ 296 µM) | 128 (≈ 296 µM) | > 128 | > 128 | > 128 | 1 (≈ 2.31 µM) | > 128 | 0.25 (≈ 0.578 µM) | 0.25 (≈ 0.578 µM) | MIC [21]: > 128 mg/L; MIC [22]: 64 mg/L (≈ 148 µM); MIC [23]: 64 mg/L (≈ 148 µM); MIC [24]: > 128 mg/L; MIC [25]: 0.25 mg/L (≈ 0.578 µM)
CCO/N=C1\CN(c2nc3c(cc2F)c(=O)c(C(=O)O)cn3C2CC2)CC1/C(N)=N\OC (stereo not given) | > 128 | 0.5 (≈ 1.12 µM) | 0.25 (≈ 0.56 µM) | > 128 | 0.25 (≈ 0.56 µM) | > 128 | 0.25 (≈ 0.56 µM) | > 128 | 128 (≈ 287 µM) | 128 (≈ 287 µM) | 0.25 (≈ 0.56 µM) | 64 (≈ 143 µM) | > 128 | > 128 | > 128 | > 128 | 1 (≈ 2.24 µM) | > 128 | 0.25 (≈ 0.56 µM) | 0.125 (≈ 0.28 µM) | MIC [21]: > 128 mg/L; MIC [22]: 64 mg/L (≈ 143 µM); MIC [23]: 64 mg/L (≈ 143 µM); MIC [24]: > 128 mg/L; MIC [25]: 0.25 mg/L (≈ 0.56 µM)
CCO/N=C(/N)C1CN(c2nc3c(cc2F)c(=O)c(C(=O)O)cn3C2CC2)C/C1=N\OC (stereo not given) | > 128 | 2 (≈ 4.48 µM) | > 128 | > 128 | 0.25 (≈ 0.56 µM) | > 128 | 0.25 (≈ 0.56 µM) | > 128 | > 128 | 2 (≈ 4.48 µM) | 2 (≈ 4.48 µM) | > 128 | > 128 | > 128 | > 128 | > 128 | 16 (≈ 35.8 µM) | > 128 | 2 (≈ 4.48 µM) | 0.25 (≈ 0.56 µM) | MIC [21]: > 128 mg/L; MIC [22]: > 128 mg/L; MIC [23]: > 128 mg/L; MIC [24]: > 128 mg/L; MIC [25]: 0.125 mg/L (≈ 0.28 µM)
